The list is not random: actives were taken first. Their share in the collection is about 2.4%.
rRNA inh HTS: inhibitors of bacterial rRNA selective over humanized ribosomes; hit rate 1.6% among 350,000; GFP signal change (wild-type ribosome), % (no concentration beside the values); E. coli WT GFP vs humanized-ribosome RFP mutants, fluorescence, 24 h; active compounds read low; DMSO median 0, no signal -100;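 active = significant combined selectivity score with lowered wild-type GFP, culture density cut under 30%, mutant RFP and density less affected; inactive = any of these conditions unmet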
LGR2 antag: Drosophila LGR2 receptor signaling inhibition | inhibition, % at 9.99 µM | hit rate 0.35% among 380,000 | HEK293 LGR2, CRE-luciferase, bursicon-stimulated, 4 h;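 active = drop in luminescence signal, shown as inhibition above about 50% in the replicate tests, limit read from the data, passing the limit was not always enough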;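 note: agonist challenge used bursicon conditioned medium at about half maximal strength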
E-selectin induc: induces E-selectin expression in human endothelial cells. P16581. HUVEC E-selectin immunofluorescence imaging; normalized: neutral wells 0, TNF-alpha wells 100. activation, % at 7.58 µM. hit rate 0.37% among 260,000;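 active = mean E-selectin-positive cell signal at least 10% of the positive control, reached in at least 60% of replicates, without over 20% cell loss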
Target sequence (P16581 whole entry, looked up): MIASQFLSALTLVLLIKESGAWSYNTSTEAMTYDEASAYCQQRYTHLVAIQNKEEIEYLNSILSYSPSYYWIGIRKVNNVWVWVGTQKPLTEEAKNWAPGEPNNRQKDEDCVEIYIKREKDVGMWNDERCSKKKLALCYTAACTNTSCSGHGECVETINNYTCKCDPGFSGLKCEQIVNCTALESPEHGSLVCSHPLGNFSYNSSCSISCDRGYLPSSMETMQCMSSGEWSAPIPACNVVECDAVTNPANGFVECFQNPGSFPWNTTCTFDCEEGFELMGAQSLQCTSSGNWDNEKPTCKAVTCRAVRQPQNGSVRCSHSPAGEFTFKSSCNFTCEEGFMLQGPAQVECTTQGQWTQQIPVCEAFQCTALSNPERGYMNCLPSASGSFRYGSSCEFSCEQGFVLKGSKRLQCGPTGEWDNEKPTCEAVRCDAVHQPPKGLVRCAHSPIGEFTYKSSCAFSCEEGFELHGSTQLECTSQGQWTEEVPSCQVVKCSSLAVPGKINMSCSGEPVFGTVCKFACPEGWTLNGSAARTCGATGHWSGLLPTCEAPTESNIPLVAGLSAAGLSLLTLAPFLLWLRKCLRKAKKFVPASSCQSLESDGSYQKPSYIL
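Read-out basis: % PE-positive cells; Test system: HUVEC primary endothelial cells; Technique: immunofluorescence imaging; Dosing: single-point compound dose.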
EWS-Fli block: blocks EWS/Fli oncoprotein-driven transcription; inhibition, % at 12.6 µM; AID 651661; A673 NR0B1-luciferase reporter, viability-normalised; hit rate 0.67% among 350,000;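 active = mean inhibition of at least 50% after viability correction, with every replicate also passing that limit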;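 note: firefly luciferase signal divided by Alamar Blue viability fluorescence both relative to DMSO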
DNA binding: small molecule DNA binding by fluorescence polarization; shares compounds with EWS-Fli block; salmon sperm DNA acridine orange fluorescence polarization; AC35, µM (doses to about 68 µM); hit rate 2% among 640;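 active = fitted curve reaches a 35% signal fall AC35 below twice the sample's top valid tested dose, actives reach about 48 µM in these data; inactive = the rest, including activity in the rising direction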;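 note: lower polarization ratio signals compound binding to DNA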
HepG2 cytotox: HepG2 cell cytotoxicity; shares compounds with rRNA inh HTS; HepG2 viability, ATP luminescence, 72 h; activity change, negative = cytotoxicity, unspecified at 26 µM; 30 tested, under 10 active; AID 743480;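 active = compounds whose fitted half-maximal signal-loss concentration is at most twice their highest valid dose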
AID977621: wild-type E. coli growth inhibition versus H69 humanized strain – H69 mutant RFP, wild-type GFP, cherry-pick, dose response; shares compounds with rRNA inh HTS; fluorescence, 24 h; activity change, negative = inhibition at 50 µM; 1,900 tested, under 10 active; AID 977621;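 active = Wild-type ribosome reporter drop at least double the humanized mutant ribosome reporter drop, growth loss under a set limit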;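 note: wild-type GFP and H69 mutant RFP strains grown together 50/50 in each well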
Large screens that a line does not name were inactive (follow-up assays come after a bar, where shown).

CCCc1nc(N)c(C#N)c(-c2ccco2)c1CC	none (no result: rRNA inh HTS, E-selectin induc, EWS-Fli block)
O=C(NCc1cc(C(F)(F)F)ccc1Cl)c1cccc2c1C(=O)c1ccc(N3CCCCC3)cc1S2(=O)=O	none (no result: LGR2 antag)
O=c1ccc2[n+]([O-])c3ccc(O)cc3oc-2c1	E-selectin induc 193, EWS-Fli block 57 | DNA binding 14µM
CC(=O)Nc1cccc2c1O[C@@H](CN(C)C)[C@@H](C)CN(C)C2=O	none (no result: LGR2 antag, E-selectin induc, EWS-Fli block)
C#CCOCCOCCOCCNc1nc(N2CCN(C(=O)CCCCCCCCCCNC(=O)Cn3cc(C[C@@H](C)O)nn3)CC2)nc(N2CCN(C(=O)CCCCCCCCCCNC(=O)[C@H](CO)n3cc(CCCSC)nn3)CC2)n1	EWS-Fli block 58 | DNA binding inactive
CN(C)c1ccc(C=c2c3ccccc3n3c2c2c([n+]3C)CCCC2)cc1	LGR2 antag 32, E-selectin induc 68, EWS-Fli block 53 | DNA binding 6.5µM
C/C(=N\Nc1cccc2cccnc12)c1ccccn1	LGR2 antag 56, EWS-Fli block 61 | DNA binding inactive
CC(C)NC(=O)N1[C@@H]2CN(C(=O)Nc3cccc(Cl)c3)c3ccccc3[C@@H]2[C@@H]1CO	none
CCOC(=O)c1cnc2ccc(OCC)cc2c1NCCN1CCOCC1	none (no result: E-selectin induc)
O=C1c2ccccc2C(=O)N1CCCc1c[nH]c2ccccc12	none (no result: rRNA inh HTS, E-selectin induc, EWS-Fli block)
O=C(Nc1cccc(Oc2ccc3c(c2)C(=O)NC3=O)c1)c1cccs1	rRNA inh HTS -30, EWS-Fli block 74 (no result: E-selectin induc) | DNA binding inactive | AID977621 inactive
O=[N+]([O-])c1ccc(CS(=O)c2ccccc2)cc1 (stereo not given)	none (no result: rRNA inh HTS, LGR2 antag)
Clc1ccc(-c2nnnn2-c2ccc(Cl)cc2)cc1	none (no result: E-selectin induc)
CCOc1ccc(C(c2c(NC(=O)c3ccccc3)sc(C)c2C)N2CCN(CCO)CC2)cc1 (stereo not given)	EWS-Fli block 80 (no result: E-selectin induc) | DNA binding inactive
COc1ccc(NS(=O)(=O)c2cc(NC(=O)CNC(=O)c3cccc(OC)c3)ccc2C)cc1	rRNA inh HTS -25, EWS-Fli block 63 (no result: E-selectin induc) | DNA binding inactive | AID977621 inactive
Cc1ccccc1NC(=S)N(Cc1ccco1)C(C)c1cccs1 (stereo not given)	none
C[C@@H]1CN([C@H](C)CO)C(=O)c2cc(NC(=O)CCC(F)(F)F)ccc2O[C@@H](C)CCCCO[C@H]1CN(C)S(=O)(=O)c1cccs1	none
Cc1cc(C(=O)Nc2cccc3c2O[C@H](CN(C)CC2CCCCC2)[C@@H](C)CN([C@H](C)CO)C3=O)n(C)n1	none
O=C(CCc1ccccc1)NC(c1cccs1)c1cc(Cl)c2cccnc2c1O (stereo not given)	EWS-Fli block 58 | DNA binding inactive
Cc1cc(-c2nc3ccccc3s2)ccc1N	LGR2 antag 54, EWS-Fli block 61 | DNA binding inactive
O=C(Nc1ccc2c(c1)OCCO2)c1cccnc1Oc1ccc(Cl)cc1	rRNA inh HTS -27 | AID977621 inactive
COc1cc(-c2cnc3c(NC=O)cc(-c4ccc(C)cc4)cn23)cc(OC)c1OC	none
CCS(=O)(=O)Nc1ccc2c(c1)C(=O)N(C)[C@@H]1CC[C@H](CC(=O)Nc3ccccc3)O[C@@H]1CO2	none
CC(=NNc1cc(C)c2ccccc2n1)c1ccccn1	EWS-Fli block 64 (no result: rRNA inh HTS) | DNA binding inactive
CC(=O)N1[C@@H]2c3ccc(/C=C/c4ccccc4)c(=O)n3C[C@H]1[C@H](CO)[C@H]2C(=O)N(C)C	none
CC(=O)c1ccc(N2CCN(C(=O)C3CCN(S(=O)(=O)c4ccc5c(c4)CC(C)N5C(C)=O)CC3)CC2)cc1 (stereo not given)	rRNA inh HTS -19.0 (no result: E-selectin induc) | AID977621 inactive

High-throughput results as filed in PubChem BioAssay.
